Test results reported in paper PMC3228362 (Biochemistry, 2011).
“And” between values parts separate entries of the source, which are not always exact repeats. Equal values may be shown once. Read-outs that look alike come from different tables or passages of the source. Marks after values point to notes of the source that are not given here.

Assays:
[1] = target: T1, RB69 Y567A exo^- DNA polymerase (Escherichia phage RB69, UniProt Q38087, D222A/D327A/Y567A); assay type: biochemical, bacteriophage RB69
Procedure, shortened: (§1)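 Single-turnover rapid chemical quench at 22 °C in 66 mM Tris-HCl pH 7.5. Final concentrations were 100 nM 5′-32P-labeled DNA, 1 μM polymerase, 10 mM MgCl2 and varying dNTP. Reactions were quenched with 0.5 M EDTA. Products were resolved on 20% acrylamide/8 M urea gels and quantified by phosphorimaging. Data were fit to a single exponential.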

[2] = system: T4 exo^- DNA polymerase; conditions: opposite template 2AP, long A+T-rich DNA 1, cited from earlier work
[3] = system: T4 exo^- DNA polymerase; assay: Nucleotide incorporation opposite template 2AP; assay type: biochemical, bacteriophage T4; conditions: for kpol / Kdincorp: long A+T-rich DNA 1, from data of ref 13
[4] = target: T2, RB69 exo^- DNA polymerase (D222A/D327A, wild type) (Escherichia phage RB69, UniProt Q38087, D222A/D327A); assay type: biochemical, bacteriophage RB69; conditions: opposite template 2AP; for Kd: read-out: Kdincorp, app
Procedure, shortened: as §1

[5] = system: T4 exo^- DNA polymerase; conditions: cited from earlier work
[6] = system: T4 exo^- DNA polymerase; assay: Nucleotide binding opposite template 2AP; design: species or system bacteriophage T4; conditions: for Kd: opposite template 2AP
[7] = target: T1, RB69 Y567A exo^- DNA polymerase; assay: Nucleotide binding opposite template 2AP; design: species or system bacteriophage RB69; conditions: for Kd: opposite template 2AP
Procedure, shortened: (§2)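 Chain-terminated (dideoxy) 2AP-labeled primer-template DNA at 200 nM with a 2 to 2.5-fold excess of polymerase, in 25 mM HEPES pH 7.6, 50 mM NaCl, 1 mM DTT and 10 mM MgCl2. Nucleotide was added incrementally. Excitation was at 315 nm and emission was scanned from 330 to 450 nm with 2 nm band-pass, at 20 °C. Kd was taken from the fluorescence quench curves.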

[8] = target: T2, RB69 exo^- DNA polymerase (D222A/D327A, wild type); assay: Nucleotide binding opposite template 2AP; design: species or system bacteriophage RB69; conditions: for Kd: read-out: Kdbind, opposite template 2AP
Procedure, shortened: as §2

[9] = system: DNA polymerase α; conditions: cited from earlier work
[10] = A+T- and G+C-rich DNAs (Table 1)
[11] = opposite template 2AP, long A+T-rich DNA 1
[12] = opposite template 2AP, long G+C-rich DNA 2
[13] = opposite template 2AP, short A+T-rich DNA 3
[14] = opposite template 2AP, short G+C-rich DNA 4
[15] = read-out: Kdincorp, app, opposite template 2AP, long A+T-rich DNA 1
[16] = read-out: Kdincorp, app, opposite template 2AP, short A+T-rich DNA 3
[17] = read-out: Kdincorp, app, opposite template 2AP, short G+C-rich DNA 4
[18] = read-out: Kdbind, long A+T-rich DNA 1
[19] = read-out: Kdbind, long G+C-rich DNA 2
[20] = read-out: Kd (Table 3), DNA 1, conditions as Table 1

T2 sequence (Q38087 whole entry D222A/D327A): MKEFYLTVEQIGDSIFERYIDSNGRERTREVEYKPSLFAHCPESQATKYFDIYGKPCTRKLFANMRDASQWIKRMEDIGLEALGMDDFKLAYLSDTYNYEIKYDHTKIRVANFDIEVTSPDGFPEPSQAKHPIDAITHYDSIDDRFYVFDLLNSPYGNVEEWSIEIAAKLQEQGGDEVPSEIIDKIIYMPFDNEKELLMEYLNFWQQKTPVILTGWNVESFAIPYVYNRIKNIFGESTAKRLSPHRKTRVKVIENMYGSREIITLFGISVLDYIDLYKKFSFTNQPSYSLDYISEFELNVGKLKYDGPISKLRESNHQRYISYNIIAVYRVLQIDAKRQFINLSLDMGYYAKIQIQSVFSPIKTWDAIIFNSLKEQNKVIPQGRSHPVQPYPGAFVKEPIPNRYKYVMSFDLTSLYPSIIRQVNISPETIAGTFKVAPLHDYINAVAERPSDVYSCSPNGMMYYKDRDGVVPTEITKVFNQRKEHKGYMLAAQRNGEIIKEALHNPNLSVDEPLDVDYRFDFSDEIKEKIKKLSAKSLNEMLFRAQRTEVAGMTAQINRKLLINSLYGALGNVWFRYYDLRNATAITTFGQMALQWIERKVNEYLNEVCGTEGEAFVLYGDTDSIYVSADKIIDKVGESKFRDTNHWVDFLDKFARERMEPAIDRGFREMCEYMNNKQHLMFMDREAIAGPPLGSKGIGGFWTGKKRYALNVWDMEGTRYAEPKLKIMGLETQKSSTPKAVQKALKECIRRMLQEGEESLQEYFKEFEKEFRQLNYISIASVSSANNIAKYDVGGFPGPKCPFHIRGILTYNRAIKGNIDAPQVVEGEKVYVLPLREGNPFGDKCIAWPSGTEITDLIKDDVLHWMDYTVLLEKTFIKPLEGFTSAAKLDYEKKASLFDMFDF
T1 sequence (Q38087 whole entry D222A/D327A/Y567A): as the sequence (Q38087 whole entry D222A/D327A) above, with Y567A counted along it

Compound: Nc1ccn([C@H]2C[C@H](O)[C@@H](COP(=O)(O)O)O2)c(=O)n1 [dCMP]
- kpol [1, 10]: ~ 6 s^−1
- kpol, fold lower than for incorporation of dTMP [1, 10]: > 30 fold
- kpol/Kd incorporation ratio (efficiency of misincorporation) ([1]; longer and shorter A+T-rich DNA substrates): 30000 to 40000 M⁻¹ s⁻¹
- kpol/Kd incorporation ratio (efficiency of misincorporation) ([1]; longer and shorter G+C-rich DNA substrates): 3000 to 7000 M⁻¹ s⁻¹
- kpol (overall nucleotide incorporation rate) [1, 11]: 6.4 ± 0.6 s⁻¹
- kpol / Kdincorp [1, 11]: 40000 M⁻¹ s⁻¹
- kpol (overall nucleotide incorporation rate) [1, 12]: ~6 s⁻¹
- kpol / Kdincorp [1, 12]: ~3000 M⁻¹ s⁻¹
- kpol (overall nucleotide incorporation rate) [1, 13]: 9.3 ± 0.7 s⁻¹
- kpol / Kdincorp [1, 13]: 30000 M⁻¹ s⁻¹
- kpol / Kdincorp [1, 14]: 7000 M⁻¹ s⁻¹
- Kd ([1]; read-out: Kd,app for incorporation, shorter A+T- and G+C-rich DNAs (Table 2)): 300 to 360 µM
- Kd [1, 15]: ~170 µM and 170 µM
- Kd [1, 16]: 298 ± 65 µM
- Kd [1, 17]: 361 ± 52 µM
- kpol (overall nucleotide incorporation rate) [2]: 2.3 ± 0.1 s^−1 ^a
- kpol / Kdincorp [3]: <0.0008 µM⁻¹ s⁻¹
- kpol (overall nucleotide incorporation rate) ([4]; short A+T-rich DNA 3): slow ^c
- kpol / Kdincorp ([4]; short A+T-rich DNA 3): <1000 to 3000 M⁻¹ s⁻¹
- kpol (overall nucleotide incorporation rate) ([4]; short G+C-rich DNA 4): slow ^c
- kpol / Kdincorp ([4]; short G+C-rich DNA 4): <1000 to 3000 M⁻¹ s⁻¹

Compound: Nc1ccn([C@H]2C[C@H](O)[C@@H](COP(=O)(O)OP(=O)(O)OP(=O)(O)O)O2)c(=O)n1 [dCTP]
- inhibition of dTTP binding [5]: not an inhibitor of dTTP binding
- Kd ([5]; read-out: Kd for binding opposite template 2AP): ≥ 3000 µM
- discrimination against binding compared to dTTP, factor ([6]; 30 μM compared to 3 mM): ≥ 100
- Kd for binding, fold higher than Kd for dTTP binding ([7]; A+T-rich DNA substrate (DNA 1)): < 3 fold
- Kd for binding, fold higher than Kd for dTTP binding ([7]; G+C-rich DNA (DNA 2)): > 20 fold
- Kd [7, 18]: 24.8 ± 2.1 µM
- Kd [7, 19]: ~317 µM and 317 µM
- Kd ([7]; read-out: Kdbind, short A+T-rich DNA 3): ~53 µM and 53 µM
- Kd ([7]; read-out: Kdbind, short G+C-rich DNA 4): ~373 µM and 373 µM
- discrimination against binding compared to dTTP, factor ([8]; 30 μM compared to 3 mM): ≥ 100

Compound: Cc1cc(C2CC(O)C(COP(=O)(O)OP(=O)(O)OP(=O)(O)O)O2)c(F)cc1F (centres unmarked) [dFTP, difluorotoluene deoxynucleoside triphosphate]
- quench of 2AP fluorescence ([5]; at concentrations <150 μM, T4 DNA pol binary complexes): does not quench 2AP fluorescence
- Ki ([5]; read-out: Ki (competitive inhibitor of dTTP-Mg^2+-induced quenching), T4 DNA pol binary complexes): ~68 µM

Compound: Cc1cn([C@H]2C[C@H](O)[C@@H](COP(=O)(O)O)O2)c(=O)[nH]c1=O [dTMP]
- kpol [1, 10]: ~ 200 s^−1
- preference for dTMP over dCMP incorporation ([1]; longer DNA substrates (Table 1)): ~ 300 fold and > 300 fold
- dTMP/dCMP (ratio of kpol / Kdincorp) [1, 11]: 375
- kpol (overall nucleotide incorporation rate) [1, 11]: 240 ± 11 s⁻¹
- kpol / Kdincorp [1, 11]: 1.5e+07 M⁻¹ s⁻¹
- dTMP/dCMP (ratio of kpol / Kdincorp) [1, 12]: 333
- kpol (overall nucleotide incorporation rate) [1, 12]: 190 ± 11 s⁻¹
- kpol / Kdincorp [1, 12]: 1e+06 M⁻¹ s⁻¹
- dTMP/dCMP (ratio of kpol / Kdincorp) [1, 13]: 143
- kpol (overall nucleotide incorporation rate) [1, 13]: 289 ± 9 s⁻¹
- kpol / Kdincorp [1, 13]: 4.3e+06 M⁻¹ s⁻¹
- dTMP/dCMP (ratio of kpol / Kdincorp) [1, 14]: 129
- kpol (overall nucleotide incorporation rate) [1, 14]: 233 ± 27 s⁻¹
- kpol / Kdincorp [1, 14]: 900000 M⁻¹ s⁻¹
- Kd [1, 15]: ~16 µM and 16 µM
- Kd ([1]; read-out: Kdincorp, app, opposite template 2AP, long G+C-rich DNA 2): 180 ± 75 µM
- Kd [1, 16]: 67.3 ± 8 µM
- Kd [1, 17]: 263 ± 78 µM
- preference for dTMP over dCMP incorporation ([1]; shorter DNAs (Table 2)): ~ 100 fold and > 100 fold
- kpol (overall nucleotide incorporation rate) [2]: 165 ± 3 s^−1 ^a
- Kd ([2]; read-out: Kdincorp, app): 367 ± 36 µM
- incorporation opposite template 2AP favored over incorporation of dCMP [9]: 20- to 25 fold
- dTMP/dCMP (ratio of kpol / Kdincorp) ([3]; long A+T-rich DNA 1): >560
- kpol / Kdincorp [3]: 0.45 ^f μM^−1 s^−1
- dTMP/dCMP (ratio of kpol / Kdincorp) ([4]; short A+T-rich DNA 3): >1000
- kpol (overall nucleotide incorporation rate) ([4]; short A+T-rich DNA 3): 379 ± 28 s⁻¹
- kpol / Kdincorp ([4]; short A+T-rich DNA 3): 3.3e+06 M⁻¹ s⁻¹
- dTMP/dCMP (ratio of kpol / Kdincorp) ([4]; short G+C-rich DNA 4): >1000
- kpol (overall nucleotide incorporation rate) ([4]; short G+C-rich DNA 4): 201 ± 16 s⁻¹
- kpol / Kdincorp ([4]; short G+C-rich DNA 4): 1e+06 M⁻¹ s⁻¹
- Kd ([4]; short A+T-rich DNA 3): 114 ± 26 µM
- Kd ([4]; short G+C-rich DNA 4): 200 ± 45 µM

Compound: Cc1cn([C@H]2C[C@H](O)[C@@H](COP(=O)(O)OP(=O)(O)OP(=O)(O)O)O2)c(=O)[nH]c1=O [dTTP]
- kpol (rate of nucleotide binding) ([5]; long A+T-rich DNA 1, rapid = within dead time of stopped flow instrument): rapid ^a
- Kd ([5]; read-out: Kdbind, opposite template 2AP, long A+T-rich DNA 1): ~35 µM and 35 µM
- kpol (rate of nucleotide binding) ([6]; long G+C-rich DNA 2): rapid
- Kd [6, 19]: 28.7 ± 0.6 µM
- Kd [7, 18]: 9.2 ± 0.8 µM
- Kd [7, 19]: 15.1 ± 1.4 µM
- Kd ([8]; long A+T-rich DNA 1): 31.1 ± 0.9 µM
- Kd ([8]; long G+C-rich DNA 2): 30 ± 0.4 µM

Compound: O=c1ccn([C@H]2C[C@H](O)[C@@H](COP(=O)(O)OP(=O)(O)OP(=O)(O)O)O2)c(=O)[nH]1 [dUTP]
- Kd [6, 20]: 74.1 ± 2 µM
- Kd [7, 20]: 21 ± 1 µM

Compound: O=c1ccn([C@@H]2O[C@H](COP(=O)(O)OP(=O)(O)OP(=O)(O)O)[C@@H](O)[C@H]2O)c(=O)[nH]1 [rUTP]
- Kd [6, 20]: > 3000 µM
- Kd [7, 20]: 522 ± 55 µM
